Source: ChEMBL document CHEMBL4190302, “Antarctic Moss Biflavonoids Show High Antioxidant and Ultraviolet-Screening Activity” (J Nat Prod, 2017)

Experiments:
[1] = Antioxidant activity assessed as DPPH radical scavenging activity after 30 mins under dark condition relative to rutin; format: functional
[2] = Ultraviolet radiation absorbing capacity of the compound at 315 to 400 nm; format: physicochemical; conditions: 0.4 µM
[3] = Antioxidant activity assessed as DPPH radical scavenging activity after 30 mins under dark condition; format: functional
In short: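 Serially diluted samples were run in replicates of four, and 200 μM DPPH (concentration as added) was added. MeOH served as the negative control and rutin (820 μM) as the positive control. A row without DPPH gave the background correction. Plates were held in the dark for 30 min, then read at 517 nm. IC50 was interpolated from % scavenging versus log concentration and reported as mean ± SD.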

Row | SMILES | Activity [2] | IC50 [3] | Activity [1]
1 | O=Cc1ccc(O)cc1 [4-HYDROXYBENZALDEHYDE] | Active | 476000 µM | 
2 | O=C(O)/C=C/c1ccc(O)cc1 [COUMARIC ACID] | Active | 29700 µM | 
3 | COc1cc(/C=C/C(=O)O)ccc1O [FERULATE] | Active | 75 µM | 
4 | COc1cc(C=O)ccc1O [VANILLIN] | Active | 14400 µM | 

More lines, main results first:

Row | Activity [2] | IC50 [3] | SMILES | Activity [1]
5 | Active | 33.5 µM | O=c1cc(-c2cc(O)c(O)c(-c3c(O)cc(O)c4c(=O)cc(-c5ccc(O)c(O)c5)oc34)c2)oc2cc(O)cc(O)c12 | 13%
6 | Active | 128 µM | O=C1CC(c2cc(O)c(O)c(-c3c(O)cc(O)c4c(=O)cc(-c5ccc(O)c(O)c5)oc34)c2)Oc2cc(O)cc(O)c21 (racemic) | 
7 |  | 38.6 µM | C[C@@H]1O[C@@H](OC[C@H]2O[C@@H](Oc3c(-c4ccc(O)c(O)c4)oc4cc(O)cc(O)c4c3=O)[C@H](O)[C@@H](O)[C@@H]2O)[C@H](O)[C@H](O)[C@H]1O [RUTIN] | 
